{
  "source": "ChEMBL document CHEMBL1629583",
  "about": "“Establishment of in vitro susceptibility testing methodologies and comparative activities of piperacillin in combination with the penem {beta}-lactamase inhibitor BLI-489” (2009)",
  "type_in_all_cases": "functional",
  "key": {"Burkholderia cepacia": {"tested_on": "Burkholderia cepacia", "test": "Antimicrobial activity against Burkholderia cepacia clinical isolate after 18 to 22 hrs by broth microdilution method in presence of beta-lactamase inhibitor Tazobactam", "method_in_brief": "(§1)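 Piperacillin-tazobactam was tested on recent clinical isolates by CLSI broth microdilution in Mueller-Hinton II broth, with tazobactam at constant 4 μg/ml. Wells held 10^5 CFU/ml and were incubated 18 to 22 h at 35°C in ambient air. MIC was the lowest concentration with no growth visible to the unaided eye.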"}, "[1]": {"tested_on": "Stenotrophomonas maltophilia", "test": "Antimicrobial activity against Stenotrophomonas maltophilia clinical isolate after 18 to 22 hrs by broth microdilution method in presence of beta-lactamase inhibitor BLI-489", "method_in_brief": "(§2)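 CLSI broth microdilution in Mueller-Hinton II broth. Serial dilutions of piperacillin were tested with BLI-489 held at a constant 4 μg/ml. Inoculum was 10^5 CFU/ml. Plates were incubated 18 to 22 h at 35°C in ambient air. MIC was the lowest concentration giving complete growth inhibition by unaided eye.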"}, "Haemophilus influenzae": {"tested_on": "Haemophilus influenzae", "test": "Antimicrobial activity against beta-lactamase-negative Haemophilus influenzae clinical isolate after 18 to 22 hrs by broth microdilution method in presence of beta-lactamase inhibitor Tazobactam", "method_in_brief": "(§3)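 […] was used for CLSI broth microdilution with piperacillin-tazobactam. Inoculum was 10^5 CFU/ml, incubated 18 to 22 h at 35°C in ambient air. MIC was the lowest concentration with no growth visible to the unaided eye.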"}, "[2]": {"tested_on": "Haemophilus parainfluenzae", "test": "Antimicrobial activity against Haemophilus parainfluenzae clinical isolate after 18 to 22 hrs by broth microdilution method in presence of beta-lactamase inhibitor Tazobactam", "method_in_brief": "as §3"}, "Moraxella catarrhalis [3]": {"tested_on": "Moraxella catarrhalis", "test": "Antimicrobial activity against Moraxella catarrhalis clinical isolate after 18 to 22 hrs by broth microdilution method in presence of beta-lactamase inhibitor Tazobactam", "method_in_brief": "(§4)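 Piperacillin-tazobactam was tested by CLSI broth microdilution in Mueller-Hinton II broth against clinical isolates. Inoculum was 10^5 CFU/ml, with 18 to 22 h incubation at 35°C in ambient air. MIC was read as the lowest concentration completely inhibiting visible growth.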"}, "Moraxella catarrhalis [4]": {"tested_on": "Moraxella catarrhalis", "test": "Antimicrobial activity against Moraxella catarrhalis clinical isolate after 18 to 22 hrs by broth microdilution method in presence of beta-lactamase inhibitor BLI-489", "method_in_brief": "as §2"}, "Enterococcus faecalis": {"tested_on": "Enterococcus faecalis", "test": "Antimicrobial activity against Enterococcus faecalis clinical isolate after 18 to 22 hrs by broth microdilution method in presence of beta-lactamase inhibitor Tazobactam", "method_in_brief": "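CLSI broth microdilution in Mueller-Hinton II broth. Antibiotic in serial dilution with the β-lactamase inhibitor held at a constant 4 μg/ml. Inoculum 10^5 CFU/ml. Incubated 18 to 22 h at 35°C in ambient air.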"}, "Enterococcus avium": {"tested_on": "Enterococcus avium", "test": "Antimicrobial activity against Enterococcus avium clinical isolate after 18 to 22 hrs by broth microdilution method in presence of beta-lactamase inhibitor BLI-489", "method_in_brief": "(§5)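 CLSI broth microdilution in Mueller-Hinton II broth. Piperacillin serial dilutions were combined with BLI-489 held constant at 4 μg/ml. Inoculum was 10^5 CFU/ml. Plates were incubated 18 to 22 h at 35°C in ambient air. MIC was the lowest concentration completely inhibiting growth seen by the unaided eye. Piperacillin-tazobactam interpretive criteria were applied.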"}, "Streptococcus agalactiae": {"tested_on": "Streptococcus agalactiae", "test": "Antimicrobial activity against Streptococcus agalactiae clinical isolate after 18 to 22 hrs by broth microdilution method in presence of beta-lactamase inhibitor Tazobactam", "method_in_brief": "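Streptococcal isolates were tested with piperacillin-tazobactam by CLSI broth microdilution in Mueller-Hinton II broth supplemented with 5% lysed horse blood. Inoculum was 10^5 CFU/ml, incubated 18 to 22 h at 35°C in ambient air. Visual endpoint: lowest concentration with complete inhibition.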"}, "Clostridium perfringens": {"tested_on": "Clostridium perfringens", "test": "Antimicrobial activity against Clostridium perfringens clinical isolate after 18 to 22 hrs by broth microdilution method in presence of beta-lactamase inhibitor BLI-489"}, "Escherichia coli [5]": {"tested_on": "Escherichia coli", "test": "Antimicrobial activity against class A extended spectrum beta-lactamase- producing Escherichia coli clinical isolate after 18 to 22 hrs by broth microdilution method in presence of beta-lactamase inhibitor Tazobactam", "method_in_brief": "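CLSI broth microdilution of piperacillin-tazobactam in Mueller-Hinton II broth with serial dilutions. Inoculum was 10^5 CFU/ml. Incubation was 18 to 22 h at 35°C in ambient air. MIC was read as the lowest concentration giving complete inhibition of growth visible to the unaided eye.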"}, "Escherichia coli [6]": {"tested_on": "Escherichia coli", "test": "Antimicrobial activity against AmpC beta-lactamase-producing Escherichia coli clinical isolate after 18 to 22 hrs by broth microdilution method in presence of beta-lactamase inhibitor Tazobactam", "method_in_brief": "as §1"}, "Citrobacter freundii [7]": {"tested_on": "Citrobacter freundii", "test": "Antimicrobial activity against AmpC beta-lactamase-producing Citrobacter freundii clinical isolate after 18 to 22 hrs by broth microdilution method in presence of beta-lactamase inhibitor Tazobactam", "method_in_brief": "as §1"}, "Klebsiella aerogenes": {"tested_on": "Klebsiella aerogenes", "test": "Antimicrobial activity against Enterobacter aerogenes clinical isolate after 18 to 22 hrs by broth microdilution method in presence of beta-lactamase inhibitor Tazobactam", "method_in_brief": "as §1"}, "Serratia marcescens [8]": {"tested_on": "Serratia marcescens", "test": "Antimicrobial activity against AmpC beta-lactamase-producing Serratia marcescens clinical isolate after 18 to 22 hrs by broth microdilution method in presence of beta-lactamase inhibitor BLI-489", "method_in_brief": "as §5"}, "Citrobacter freundii [9]": {"tested_on": "Citrobacter freundii", "test": "Antimicrobial activity against Citrobacter freundii clinical isolate after 18 to 22 hrs by broth microdilution method in presence of beta-lactamase inhibitor BLI-489", "method_in_brief": "as §5"}, "Klebsiella pneumoniae": {"tested_on": "Klebsiella pneumoniae", "test": "Antimicrobial activity against class A extended spectrum beta-lactamase- and class D OXA- producing Klebsiella pneumoniae clinical isolate after 18 to 22 hrs by broth microdilution method in presence of beta-lactamase inhibitor Tazobactam", "method_in_brief": "as §4"}, "Serratia marcescens [10]": {"tested_on": "Serratia marcescens", "test": "Antimicrobial activity against Serratia marcescens clinical isolate after 18 to 22 hrs by broth microdilution method in presence of beta-lactamase inhibitor BLI-489", "method_in_brief": "as §2"}, "Providencia rettgeri": {"tested_on": "Providencia rettgeri", "test": "Antimicrobial activity against Providencia rettgeri clinical isolate after 18 to 22 hrs by broth microdilution method in presence of beta-lactamase inhibitor BLI-489", "method_in_brief": "as §2"}, "Acinetobacter johnsonii [11]": {"tested_on": "Acinetobacter johnsonii", "test": "Antimicrobial activity against Acinetobacter johnsonii clinical isolate after 18 to 22 hrs by broth microdilution method in presence of beta-lactamase inhibitor Tazobactam", "method_in_brief": "as §1"}, "Acinetobacter johnsonii [12]": {"tested_on": "Acinetobacter johnsonii", "test": "Antimicrobial activity against Acinetobacter johnsonii clinical isolate after 18 to 22 hrs by broth microdilution method in presence of beta-lactamase inhibitor BLI-489", "method_in_brief": "as §5"}, "Acinetobacter junii": {"tested_on": "Acinetobacter junii", "test": "Antimicrobial activity against Acinetobacter junii clinical isolate after 18 to 22 hrs by broth microdilution method in presence of beta-lactamase inhibitor Tazobactam", "method_in_brief": "as §1"}},
  "data": [
    {"smiles": "CCN1CCN(C(=O)N[C@@H](C(=O)N[C@@H]2C(=O)N3[C@@H]2SC(C)(C)[C@@H]3C(=O)O)c2ccccc2)C(=O)C1=O", "note": "[PIPERACILLIN]", "values": [
      {"measurement": "MIC50", "setting": "Burkholderia cepacia", "result": 4, "unit": "µg/mL"},
      {"measurement": "MIC90", "setting": "Burkholderia cepacia", "result": 64, "unit": "µg/mL"},
      {"measurement": "MIC50", "setting": "[1]", "result": "> 128", "unit": "µg/mL"},
      {"measurement": "MIC90", "setting": "[1]", "result": "> 128", "unit": "µg/mL"},
      {"measurement": "MIC50", "setting": "Haemophilus influenzae", "result": 0.008, "unit": "µg/mL"},
      {"measurement": "MIC90", "setting": "Haemophilus influenzae", "result": 0.03, "unit": "µg/mL"},
      {"measurement": "MIC50", "setting": "[2]", "result": 0.06, "unit": "µg/mL"},
      {"measurement": "MIC90", "setting": "[2]", "result": 0.25, "unit": "µg/mL"},
      {"measurement": "MIC", "setting": "Moraxella catarrhalis [3]", "result": "≤ 0.004", "unit": "µg/mL"},
      {"measurement": "MIC50", "setting": "Moraxella catarrhalis [3]", "result": "≤ 0.004", "unit": "µg/mL"},
      {"measurement": "MIC90", "setting": "Moraxella catarrhalis [3]", "result": 0.008, "unit": "µg/mL"},
      {"measurement": "MIC", "setting": "Moraxella catarrhalis [4]", "result": "≤ 0.004", "unit": "µg/mL"},
      {"measurement": "MIC50", "setting": "Moraxella catarrhalis [4]", "result": "≤ 0.004", "unit": "µg/mL"},
      {"measurement": "MIC90", "setting": "Moraxella catarrhalis [4]", "result": 0.015, "unit": "µg/mL"},
      {"measurement": "MIC", "setting": "Enterococcus faecalis", "result": 2, "unit": "µg/mL"},
      {"measurement": "MIC50", "setting": "Enterococcus faecalis", "result": 2, "unit": "µg/mL"},
      {"measurement": "MIC90", "setting": "Enterococcus faecalis", "result": 4, "unit": "µg/mL"},
      {"measurement": "MIC50", "setting": "Enterococcus avium", "result": 8, "unit": "µg/mL"},
      {"measurement": "MIC90", "setting": "Enterococcus avium", "result": 32, "unit": "µg/mL"},
      {"measurement": "MIC50", "setting": "Streptococcus agalactiae", "result": 0.12, "unit": "µg/mL"},
      {"measurement": "MIC90", "setting": "Streptococcus agalactiae", "result": 0.25, "unit": "µg/mL"},
      {"measurement": "MIC", "setting": "Clostridium perfringens", "result": "≤ 0.015", "unit": "µg/mL"},
      {"measurement": "MIC50", "setting": "Clostridium perfringens", "result": "≤ 0.015", "unit": "µg/mL"},
      {"measurement": "MIC90", "setting": "Clostridium perfringens", "result": "≤ 0.015", "unit": "µg/mL"},
      {"measurement": "MIC50", "setting": "Escherichia coli [5]", "result": 16, "unit": "µg/mL"},
      {"measurement": "MIC90", "setting": "Escherichia coli [5]", "result": 32, "unit": "µg/mL"},
      {"measurement": "MIC50", "setting": "Escherichia coli [6]", "result": 4, "unit": "µg/mL"},
      {"measurement": "MIC90", "setting": "Escherichia coli [6]", "result": 8, "unit": "µg/mL"},
      {"measurement": "MIC50", "setting": "Citrobacter freundii [7]", "result": 8, "unit": "µg/mL"},
      {"measurement": "MIC90", "setting": "Citrobacter freundii [7]", "result": "> 128", "unit": "µg/mL"},
      {"measurement": "MIC50", "setting": "Klebsiella aerogenes", "result": 64, "unit": "µg/mL"},
      {"measurement": "MIC90", "setting": "Klebsiella aerogenes", "result": 128, "unit": "µg/mL"},
      {"measurement": "MIC50", "setting": "Serratia marcescens [8]", "result": 2, "unit": "µg/mL"},
      {"measurement": "MIC90", "setting": "Serratia marcescens [8]", "result": 8, "unit": "µg/mL"},
      {"measurement": "MIC50", "setting": "Citrobacter freundii [9]", "result": 2, "unit": "µg/mL"},
      {"measurement": "MIC90", "setting": "Citrobacter freundii [9]", "result": 16, "unit": "µg/mL"},
      {"measurement": "MIC50", "setting": "Klebsiella pneumoniae", "result": 16, "unit": "µg/mL"},
      {"measurement": "MIC90", "setting": "Klebsiella pneumoniae", "result": "> 128", "unit": "µg/mL"},
      {"measurement": "MIC50", "setting": "Serratia marcescens [10]", "result": 1, "unit": "µg/mL"},
      {"measurement": "MIC90", "setting": "Serratia marcescens [10]", "result": 4, "unit": "µg/mL"},
      {"measurement": "MIC50", "setting": "Providencia rettgeri", "result": 1, "unit": "µg/mL"},
      {"measurement": "MIC90", "setting": "Providencia rettgeri", "result": 8, "unit": "µg/mL"},
      {"measurement": "MIC50", "setting": "Acinetobacter johnsonii [11]", "result": "≤ 0.12", "unit": "µg/mL"},
      {"measurement": "MIC90", "setting": "Acinetobacter johnsonii [11]", "result": 32, "unit": "µg/mL"},
      {"measurement": "MIC50", "setting": "Acinetobacter johnsonii [12]", "result": 4, "unit": "µg/mL"},
      {"measurement": "MIC90", "setting": "Acinetobacter johnsonii [12]", "result": 16, "unit": "µg/mL"},
      {"measurement": "MIC50", "setting": "Acinetobacter junii", "result": "≤ 0.12", "unit": "µg/mL"},
      {"measurement": "MIC90", "setting": "Acinetobacter junii", "result": 32, "unit": "µg/mL"}
    ]}
  ]
}
